High-throughput results (PubChem)
CHT inh = inhibits the human high affinity choline transporter. CHT-expressing cells, membrane potential dye, choline response; hits give low values. B-score at 10 µM. 0.86% of 310,000 active;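 active = B-score over 3 SD under the library average, and starting fluorescence ratio not unusually high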;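 also: choline stimulus applied at its EC90 after an EC20 pre-addition; B-score computed on integrated fluorescence ratio after choline addition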
Target sequence (Q9GZV3 whole entry, looked up): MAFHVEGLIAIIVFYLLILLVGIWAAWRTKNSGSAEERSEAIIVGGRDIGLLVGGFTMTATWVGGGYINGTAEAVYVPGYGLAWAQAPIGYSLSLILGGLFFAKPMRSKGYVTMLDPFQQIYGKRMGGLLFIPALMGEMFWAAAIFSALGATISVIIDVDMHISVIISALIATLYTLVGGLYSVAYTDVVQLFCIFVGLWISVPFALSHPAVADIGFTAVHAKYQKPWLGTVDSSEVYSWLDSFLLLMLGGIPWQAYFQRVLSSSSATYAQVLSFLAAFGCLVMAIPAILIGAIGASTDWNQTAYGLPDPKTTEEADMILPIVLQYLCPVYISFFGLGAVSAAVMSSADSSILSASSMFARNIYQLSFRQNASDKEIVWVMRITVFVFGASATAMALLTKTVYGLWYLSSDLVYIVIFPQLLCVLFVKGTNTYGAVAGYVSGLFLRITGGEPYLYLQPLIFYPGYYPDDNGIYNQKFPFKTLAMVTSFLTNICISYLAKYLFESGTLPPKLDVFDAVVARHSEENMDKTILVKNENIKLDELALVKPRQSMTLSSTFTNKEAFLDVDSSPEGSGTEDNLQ
HSF1 inh = HSF1 inhibition; NIH3T3-HGL HSE-luciferase, MG132-induced, luminescence 8 h; hits give low values; activity change, negative = inhibition, % at 7.5 µM (by protocol); 0.77% of 300,000 active; AID 2098;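 active = more than half of replicate wells show activity change below -50%, luminescence cut by over half; inconclusive = some wells, but at most half, below -50%; inactive = no replicate well below -50%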;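 also: luciferase reports HSF-1 transcriptional activity via heat shock element; 0% = median of DMSO wells and -100% = zero luminescence signal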
PHOSPHO1 inh = PHOSPHO1 (human) inhibition | recombinant PHOSPHO1, absorbance phosphatase assay | AID 1565 | inhibition, % at 13.3 µM | Q8TCT1 | 1.1% of 290,000 active; in the data active = inhibition above about 60%
CHT allo act = allosterically activates the human high affinity choline transporter; Q9GZV3; CHT-expressing cells, membrane potential dye, choline EC20; hits give high values; LV-AA mutant CHT in HEK293 cells; B-score at 10 µM; 0.49% of 310,000 active; AID 488977;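 active = initial fluorescence not abnormally high and integrated response B-score, plate-corrected, over 3 SD above library mean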
HSF1 activator = increases HSF-1 driven luciferase reporter signal; NIH3T3-HGL HSF-1 luciferase reporter, MG132, 8 h; 100% = twice DMSO control signal; activation, % at 9 µM; 1.7% of 300,000 active;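 active = mean replicate activation of at least 50% with a set share of replicates each reaching 50%; inconclusive = only one of those two conditions met; inactive = mean below 50% and too few replicates reaching it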;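 also: 0% = median of the neutral control wells and 100% = twice that signal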
Hep lipid drop = modulators of hepatic lipid droplet formation; AML12 mouse hepatocytes, oleate lipid droplets, BODIPY imaging; 0.4% of 240,000 active; inhibition, % at 6.5 µM;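 active = lipid droplet intensity inhibited by at least 50%, with more than 500 cells counted; inconclusive = wells with under 300 cells, treated as cytotoxic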
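Material – AML12 mouse liver cells · Also added – oleate loading, 100 µM · Compound dosing – 6.5 µM single-point dosing · Times – overnight treatment with compound plus oleate · Measured by – fluorescence imaging, 20x objective, two fields per well · Read-out – percent inhibition of filter-corrected integrated lipid droplet intensity per well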
Lipid drop inh = hepatic lipid droplet formation inhibition, confirmed | shares compounds with Hep lipid drop | AML12 mouse hepatocytes, BODIPY lipid droplet imaging; droplets induced with 100 µM oleic acid | inhibition, % at 5.2 µM | 65% of 870 active | AID 463183;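 active = inhibition of lipid droplet metric at least 50%, with more than 300 cells in each of four replicates; inconclusive = wells under 300 cells, flagged as toxic or low count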;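 also: plate controls were DMSO with oleic acid for no effect and 5 µM Triacsin-C for full effect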
AML12 tox img = toxic to AML12 mouse hepatocytes in counter-screen | DAPI nuclear morphology cytotoxicity imaging; hits give high values; cells fed 100 µM oleate overnight | AID 463200 | z-score at 5 µM | shares compounds with Hep lipid drop | 3% of 870 active; in the data active = z-score above about 6.3;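 also: compound exposure lasted overnight at 37 °C before fixation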
AML12 tox conf = AML12 hepatocyte cytotoxicity, confirmed | 530 tested, under 10 active | AML12 mouse hepatocyte viability, ATP luminescence; cells loaded with 100 µM oleic acid | shares compounds with Hep lipid drop | cytotoxicity, % at 50 µM;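 active = cytotoxicity above 50% in each of four replicates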;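 also: compound exposure lasted overnight at 37 °C before the ATP read; 0% = DMSO-treated cells and 100% = wells with no cells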
Numbers without * were called inactive; i = inactive; ? = inconclusive; / = not tested or not shown. Most compounds without a hit are left out; they make up all but 4.9% or so of the library.

SMILES | CHT inh | HSF1 inh | PHOSPHO1 inh | CHT allo act | HSF1 activator | Hep lipid drop | Lipid drop inh | AML12 tox img | AML12 tox conf
C=CCNC(=O)NC(=O)COC(=O)CCCSc1nc2ccccc2[nH]1 | i | 6 | -51 | i | 8 | 4 | / | / | /
Cc1ccc(NC(=O)CSc2nnc(C)c(=O)n2N)cc1Cl | i | -5 | 18 | i | 0 | 63* | 97* | -0.51 | 12
COc1ccc(NC(=O)CCCSc2nc(-c3ccco3)cc(C(F)(F)F)n2)cc1OC | i | -11 | -4 | i | 9 | -6 | / | / | /
CCOC(=O)c1ccc(NC(=O)CCOc2ccc(C)cc2)cc1 | i | -1 | -27 | i | 1 | 66* | 90* | -0.81 | 6
CCOC(=O)c1nnn(CC(=O)Nc2cccc(Cl)c2C)c1C(=O)OCC | i | 1 | 5 | i | 9 | -6 | / | / | /
COc1cc(/C=C2\C(=O)ON=C2c2ccccc2)cc(Br)c1O | i | -12 | 33 | i | -6 | -19 | / | / | /
COC(=O)NNC(=O)C(c1ccccc1)c1ccccc1 | i | -1 | / | i | -7 | / | / | / | /
Nc1cc(Nc2ccccc2)c2nonc2c1[N+](=O)[O-] | i | -12 | 15 | i | 14 | 101* | 110* | 0.69 | 3
COc1ccc(CN2[C@@H](CC(C)=O)c3cc(C(F)(F)F)ccc3S2(=O)=O)cc1 | i | -4 | / | i | -3 | / | / | / | /
CCOc1ccc(CCNC(=O)Cc2ccc(S(=O)(=O)N3CCOCC3)s2)cc1OCC | i | 1 | / | i | -3 | / | / | / | /
O=C(NC1CCCc2c1cnn2-c1ccc(F)cc1F)c1ccccn1 (configuration not stated) | i | / | 3 | i | / | 32 | / | / | /
N#CCN1C(=O)C(=O)N(Cc2cccc(Cl)c2)C1=O | i | 2 | / | i | -6 | / | / | / | /
C=CCNC(=S)Nc1cc(S(=O)(=O)N2CCOCC2)ccc1-n1cncn1 | i | 3 | 6 | i | -2 | 119* | -7 | -0.26 | /
COc1ccc(Br)cc1CNC(=O)CCCc1cn(C)c2ccccc12 | i | 25 | -4 | i | 42 | 70* | 94* | -0.28 | /
O=C(NCc1ccco1)c1cnc2ccccn2c1=O | i | -4 | 8 | i | 3 | -6 | / | / | /
C=CCN1C(=O)/C(=C\C=C2\N(C)c3ccccc3C2(C)C)SC1=S | i | 2 | 0 | i | -2 | 91* | 107* | -0.34 | 10
O=C(Nc1ccc(-c2csc(Nc3ccc(Cl)cc3)n2)cc1)c1cccc(C(F)(F)F)c1 | i | -3 | 18 | i | 6 | 72* | 100* | 3.3 | 10
COc1ccc(C)cc1S(=O)(=O)N(CC(=O)O)c1ccc(C)cc1 | i | -3 | -4 | i | 0 | 53* | 12 | -0.55 | /
Fc1ccc(-c2cnn3c(-c4cccs4)ccnc23)cc1 | / | -24 | 42 | / | -30 | 63* | 79* | -0.16 | /
Cc1cc(C)n2nc(-c3sccc3-n3c(C)ccc3C)cc2n1 | i | / | 37 | i | / | / | / | / | /
O=C1c2ccccc2C(=O)N1CCSc1nncs1 | i | 6 | 32 | i | 8 | / | / | / | /
CCOc1ccc(CCNC(=O)Cn2ncn3nc(-c4ccc(OC)cc4)cc3c2=O)cc1OCC | i | 4 | 32 | i | 8 | 85* | 101* | 0.45 | 4
CCOC(=O)N1CCC(N(CCN(C)C)C(=S)Nc2ccccc2C)CC1 | i | 3 | 2 | i | 25 | 6 | / | / | /
Cc1cc(Cl)c(S(=O)(=O)NC(C(=O)O)C(C)C)cc1OCC(=O)NC1CCCCC1 (configuration not stated) | i | -2 | 5 | i | 1 | -1 | / | / | /
Cc1cc2c(cc1S(=O)(=O)Nc1cccc(C)c1C)n(C)c(=O)c(=O)n2C | i | 3 | 33 | i | 14 | 54* | 66 | -0.54 | /
SMILES | CHT inh | HSF1 inh | PHOSPHO1 inh | CHT allo act | HSF1 activator | Hep lipid drop | Lipid drop inh | AML12 tox img | AML12 tox conf
CC(NC(=O)CCc1ccc(S(=O)(=O)NC2CCCCC2)cc1)c1ccccc1 (configuration not stated) | i | -1 | -6 | i | 9 | 1 | / | / | /
COc1ccc(CCNC(=O)CCc2cn(C)c3ccccc23)c(OC)c1OC | i | -4 | 38 | i | -2 | 86* | 99* | 0.84 | /
CN(C)S(=O)(=O)c1cccc(NC(=O)COC(=O)c2ccc(Br)o2)c1 | i | -10 | 3 | i | -10 | / | / | / | /
Cc1c(C)n(Cc2ccccc2)c2ncnc(NCCN(C)C)c12 | i | 3 | / | i | 4 | / | / | / | /
COC(=O)c1ccc(C2=NOC(C)(c3sc(-c4ccc(Cl)cc4)nc3C)C2)cc1 (configuration not stated) | i | 3 | 26 | i | 7 | 56* | 58* | -0.091 | 6
CCOC(=O)c1cnc2ccc(C(=O)OC)cc2c1Nc1ccc2c(c1)OCCO2 | i | 0 | 16 | i | 13 | / | / | / | /
CCCOc1cccc(C(=O)NCCNC(=O)c2ccc(C)nc2)c1 | i | -6 | 32 | i | -14 | 51* | 83* | -0.15 | 4
CCOc1ccc(C(=O)OCC(=O)Nc2ccc(SC(F)F)cc2)cc1OCC | i | -9 | -4 | i | -6 | 51* | 72* | -0.6 | /
